According to ChEMBL document CHEMBL4680176, “Identification of DOT1L inhibitors by structure-based virtual screening adapted from a nucleoside-focused library” (Eur J Med Chem, 2020):
Calls of active or inactive are those of the source. The calls are words filed in the database; no cut-off is given here.

Test system: Bone marrow cell
Assay: Induction of cell differentiation in mouse bone marrow cells transformed with MLL-AF9 assessed as change in morphology at 3 uM incubated for 6 days by Wright-Giemsa staining based inverted microscopy
Format: functional
Settings: time 6.0 day
Summary of the method: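 Cells taken on day 6 of the proliferation culture (MLL-AF9 murine line, IMDM + 15% FBS + IL-3, re-dosed at each split, 0.3% DMSO). Cytospun onto slides, Wright-Giemsa stained, and imaged under bright field on an inverted microscope to assess morphology.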

## CC(C)N(CCCNC(=O)Nc1ccc(C(C)(C)C)cc1)C[C@H]1O[C@@H](n2ccc3c(N)ncnc32)[C@H](O)[C@@H]1O
  Activity: Active
